These results are taken from ChEMBL document CHEMBL4261561, “Thiosemicarbazone-based selective proliferation inactivators inhibit gastric cancer cell growth, invasion, and migration” (Medchemcomm, 2017).

Holding throughout (type): functional, cell-based
One assay relates to MGC-803. The assay can be described thus: Antiproliferative activity against human MGC803 cells after 72 hrs by MTT assay. Particulars: MGC-803, 72 h. The method in brief:
(§1)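 Exponentially growing cells were seeded at about 3×10^3 per well and left 24 h, then given fresh medium with a range of compound concentrations for 72 h. MTT solution (5 mg/mL) was added for another 4 h. Medium was removed, formazan was dissolved in DMSO, and absorbance was read at 570 nm. IC50 was derived statistically.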

For the next assay, the system named is SMMC-7721. As to the kind of experiment: Antiproliferative activity against human SMMC7721 cells after 72 hrs by MTT assay. Particulars: SMMC-7721, 72 h. In a few lines:
as §1

In a further assay the test system is MCF7. The assay can be described thus: Antiproliferative activity against human MCF7 cells after 72 hrs by MTT assay. Particulars: MCF7, 72 h. In a few lines: as §1
For orientation: Tetrazolium dyes change colour on reduction, which living cells bring about.

Broadly, the IC50 is the concentration needed to halve the response being measured. High values mean lower potency, low ones higher potency. Take `Oc1ccc(Cl)cc1/C=N/NC(=S)N1CCOCC1`: the IC50 was 16.3 µM with MGC-803, 35.3 µM in the assay with SMMC-7721 and above 64 µM in the assay with MCF7.

For `C/C(=N\NC(=S)N1CCOCC1)c1ccccc1`, the results for the IC50 in the assay on MGC-803, in the assay on SMMC-7721 and in the assay with MCF7 were 32.6 µM, above 64 µM and 44.6 µM, respectively.

As to `CC(C)(C)OC(=O)N1CCN(C(=S)N/N=C/c2ccccc2O)CC1`, the IC50 is 10.2 µM with MGC-803, 27.3 µM in the assay on SMMC-7721 and 41.9 µM in the assay with MCF7.

For `Oc1c(Br)cc(Br)cc1/C=N/NC(=S)N1CCOCC1`, the concentration for half-maximal inhibition (IC50) is 20.4 µM with MGC-803, 32.6 µM in the assay on SMMC-7721 and above 64 µM in the assay with MCF7.

Consider `Oc1ccccc1/C=N/NC(=S)N1CCOCC1`, for which the 50% inhibitory concentration (IC50) was 29.2 µM with MGC-803, 37.3 µM with SMMC-7721 and above 64 µM in the assay with MCF7.

For the compound `Oc1ccccc1/C=N/NC(=S)Nc1ccccc1`, the figures for the half-inhibitory concentration (IC50) in the assay with MGC-803, in the assay with SMMC-7721 and with MCF7 were 2.42 µM, 34.1 µM and 12.4 µM, respectively.

For the compound `C/C(=N\NC(=S)N1CCOCC1)c1ccccc1N`, the IC50 in the assay with MGC-803, in the assay on SMMC-7721 and in the assay with MCF7 was above 64 µM throughout.

For the compound `C/C(=N\NC(=S)N1CCOCC1)c1ccc(O)cc1`, the concentration for half-maximal inhibition (IC50) in the assay on MGC-803, in the assay on SMMC-7721 and in the assay with MCF7 was above 64 µM each time.

For the compound `Oc1ccc2ccccc2c1/C=N/NC(=S)N1CCOCC1`, the values for the IC50 with MGC-803, in the assay with SMMC-7721 and in the assay with MCF7 were above 64 µM, 44.9 µM and above 64 µM, respectively.
